Results reported in ChEMBL document CHEMBL5058577, “EUbOPEN Chemogenomics Library 2 (Multiplex)” (2022).

Tested on: U2OS
Test: Multiplex assay against U2OS
Assay type: toxicity, cell-based
Settings: human
In short: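 Imaging took place on a CQ1 microscope at 37°C and 5% CO2 once compound had been added to live cells stained at seeding with Hoechst33342, BioTracker Green Microtubule Cytoskeleton Dye, MitoTracker Red and Annexin V Alexa Fluor 680. CellPathfinder machine-learning gating classed cells as Hoechst high-intensity objects or normal cells, classed normal cells as having healthy, pyknosed or fragmented nuclei, and classed pyknosed cells as mitotic or apoptotic. Tubulin, mitochondrial-mass and membrane-permeability phenotypes are per cents of the healthy-nucleus cells.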

[1] = 12 h, 1 µM, compound concentration 1 uM, replicate 1
[2] = 12 h, 1 µM, compound concentration 1 uM, replicate 2
[3] = 12 h, 10 µM, compound concentration 10 uM, replicate 1
[4] = 12 h, 10 µM, compound concentration 10 uM, replicate 2
[5] = 24 h, 1 µM, compound concentration 1 uM, replicate 1
[6] = 24 h, 1 µM, compound concentration 1 uM, replicate 2
[7] = 24 h, 10 µM, compound concentration 10 uM, replicate 1
[8] = 24 h, 10 µM, compound concentration 10 uM, replicate 2
[9] = 48 h, 1 µM, compound concentration 1 uM, replicate 1
[10] = 48 h, 1 µM, compound concentration 1 uM, replicate 2
[11] = 48 h, 10 µM, compound concentration 10 uM, replicate 1
[12] = 48 h, 10 µM, compound concentration 10 uM, replicate 2

COc1ccc2c(c1)C(C(=O)N(Cc1ccc(N(C)C)cc1)c1ccc(C(C)C)cc1)CCC2.Cl (stereo not given)
Population Apoptotic (%) [1]: 70%
Population Fragmented Nuclei (%) [1]: 36%
Population Healthy Nuclei (%) [1]: 54%
Population Hoechst High Intensity Objects (%) [1]: 4%
Population Membrane Permeable-Phenotype (%) [1]: 8%
Population Mitochondria Different-Phenotype (%) [1]: 5%
Population Mitotic Cells (%) [1]: 29%
Population Normal (%) [1]: 95%
Population Pyknosed Nuclei (%) [1]: 9%
Population Tubulin-Different-Phenotype (%) [1]: 4%
Total Cell Count [1]: 264
Population Fragmented Nuclei (%) [2]: 17%
Population Healthy Nuclei (%) [2]: 73%
Population Hoechst High Intensity Objects (%) [2]: 3%
Population Membrane Permeable-Phenotype (%) [2]: 9%
Population Mitochondria Different-Phenotype (%) [2]: 3%
Population Mitotic Cells (%) [2]: 30%
Population Normal (%) [2]: 96%
Population Pyknosed Nuclei (%) [2]: 8%
Population Tubulin-Different-Phenotype (%) [2]: 2%
Total Cell Count [2]: 122
Population Apoptotic (%) [3]: 38%
Population Fragmented Nuclei (%) [3]: 27%
Population Healthy Nuclei (%) [3]: 50%
Population Hoechst High Intensity Objects (%) [3]: 4%
Population Membrane Permeable-Phenotype (%) [3]: 73%
Population Mitochondria Different-Phenotype (%) [3]: 55%
Population Mitotic Cells (%) [3]: 61%
Population Normal (%) [3]: 95%
Population Pyknosed Nuclei (%) [3]: 22%
Population Tubulin-Different-Phenotype (%) [3]: 80%
Total Cell Count [3]: 224
Population Apoptotic (%) [4]: 60%
Population Fragmented Nuclei (%) [4]: 16%
Population Healthy Nuclei (%) [4]: 60%
Population Membrane Permeable-Phenotype (%) [4]: 43%
Population Mitochondria Different-Phenotype (%) [4]: 73%
Population Mitotic Cells (%) [4]: 40%
Population Pyknosed Nuclei (%) [4]: 23%
Population Tubulin-Different-Phenotype (%) [4]: 58%
Total Cell Count [4]: 113
Population Apoptotic (%) [5]: 75%
Population Fragmented Nuclei (%) [5]: 27%
Population Healthy Nuclei (%) [5]: 61%
Population Hoechst High Intensity Objects (%) [5]: 4%
Population Membrane Permeable-Phenotype (%) [5]: 5%
Population Mitochondria Different-Phenotype (%) [5]: 4%
Population Mitotic Cells (%) [5]: 24%
Population Normal (%) [5]: 95%
Population Pyknosed Nuclei (%) [5]: 11%
Population Tubulin-Different-Phenotype (%) [5]: 4%
Total Cell Count [5]: 273
Population Apoptotic (%) [6]: 100%
Population Fragmented Nuclei (%) [6]: 18%
Population Healthy Nuclei (%) [6]: 73%
Population Hoechst High Intensity Objects (%) [6]: 2%
Population Mitochondria Different-Phenotype (%) [6]: 1%
Population Mitotic Cells (%) [6]: 0%
Population Normal (%) [6]: 97%
Population Pyknosed Nuclei (%) [6]: 7%
Population Tubulin-Different-Phenotype (%) [6]: 2%
Total Cell Count [6]: 146
Population Apoptotic (%) [7]: 71%
Population Fragmented Nuclei (%) [7]: 25%
Population Healthy Nuclei (%) [7]: 50%
Population Hoechst High Intensity Objects (%) [7]: 2%
Population Membrane Permeable-Phenotype (%) [7]: 54%
Population Mitochondria Different-Phenotype (%) [7]: 42%
Population Mitotic Cells (%) [7]: 28%
Population Normal (%) [7]: 97%
Population Pyknosed Nuclei (%) [7]: 24%
Population Tubulin-Different-Phenotype (%) [7]: 49%
Total Cell Count [7]: 224
Population Apoptotic (%) [8]: 86%
Population Fragmented Nuclei (%) [8]: 20%
Population Healthy Nuclei (%) [8]: 57%
Population Hoechst High Intensity Objects (%) [8]: 9%
Population Membrane Permeable-Phenotype (%) [8]: 45%
Population Mitochondria Different-Phenotype (%) [8]: 53%
Population Mitotic Cells (%) [8]: 13%
Population Normal (%) [8]: 90%
Population Pyknosed Nuclei (%) [8]: 22%
Population Tubulin-Different-Phenotype (%) [8]: 48%
Total Cell Count [8]: 115
Population Apoptotic (%) [9]: 80%
Population Fragmented Nuclei (%) [9]: 21%
Population Healthy Nuclei (%) [9]: 65%
Population Hoechst High Intensity Objects (%) [9]: 2%
Population Membrane Permeable-Phenotype (%) [9]: 10%
Population Mitochondria Different-Phenotype (%) [9]: 5%
Population Mitotic Cells (%) [9]: 20%
Population Normal (%) [9]: 97%
Population Pyknosed Nuclei (%) [9]: 13%
Population Tubulin-Different-Phenotype (%) [9]: 3%
Total Cell Count [9]: 369
Population Apoptotic (%) [10]: 93%
Population Fragmented Nuclei (%) [10]: 17%
Population Healthy Nuclei (%) [10]: 73%
Population Hoechst High Intensity Objects (%) [10]: 3%
Population Membrane Permeable-Phenotype (%) [10]: 6%
Population Mitochondria Different-Phenotype (%) [10]: 4%
Population Mitotic Cells (%) [10]: 6%
Population Normal (%) [10]: 96%
Population Pyknosed Nuclei (%) [10]: 8%
Population Tubulin-Different-Phenotype (%) [10]: 2%
Total Cell Count [10]: 203
Population Apoptotic (%) [11]: 73%
Population Fragmented Nuclei (%) [11]: 21%
Population Healthy Nuclei (%) [11]: 47%
Population Hoechst High Intensity Objects (%) [11]: 3%
Population Membrane Permeable-Phenotype (%) [11]: 43%
Population Mitochondria Different-Phenotype (%) [11]: 26%
Population Mitotic Cells (%) [11]: 26%
Population Normal (%) [11]: 96%
Population Pyknosed Nuclei (%) [11]: 30%
Population Tubulin-Different-Phenotype (%) [11]: 31%
Total Cell Count [11]: 265
Population Apoptotic (%) [12]: 92%
Population Fragmented Nuclei (%) [12]: 26%
Population Healthy Nuclei (%) [12]: 49%
Population Hoechst High Intensity Objects (%) [12]: 8%
Population Mitochondria Different-Phenotype (%) [12]: 36%
Population Mitotic Cells (%) [12]: 7%
Population Normal (%) [12]: 91%
Population Pyknosed Nuclei (%) [12]: 24%
Population Tubulin-Different-Phenotype (%) [12]: 42%
Total Cell Count [12]: 126

Cc1nc2ccc(Oc3ccc(F)cc3)cc2c(=O)n1C[C@H]1CCCN(C(C)C)C1.Cl
Population Apoptotic (%) [1]: 83%
Population Fragmented Nuclei (%) [1]: 25%
Population Healthy Nuclei (%) [1]: 64%
Population Hoechst High Intensity Objects (%) [1]: 3%
Population Membrane Permeable-Phenotype (%) [1]: 9%
Population Mitochondria Different-Phenotype (%) [1]: 3%
Population Mitotic Cells (%) [1]: 16%
Population Normal (%) [1]: 96%
Population Pyknosed Nuclei (%) [1]: 10%
Population Tubulin-Different-Phenotype (%) [1]: 7%
Total Cell Count [1]: 244
Population Apoptotic (%) [2]: 60%
Population Fragmented Nuclei (%) [2]: 14%
Population Healthy Nuclei (%) [2]: 81%
Population Hoechst High Intensity Objects (%) [2]: 1%
Population Membrane Permeable-Phenotype (%) [2]: 17%
Population Mitochondria Different-Phenotype (%) [2]: 7%
Population Mitotic Cells (%) [2]: 40%
Population Normal (%) [2]: 98%
Population Pyknosed Nuclei (%) [2]: 4%
Population Tubulin-Different-Phenotype (%) [2]: 9%
Total Cell Count [2]: 125
Population Apoptotic (%) [3]: 65%
Population Fragmented Nuclei (%) [3]: 25%
Population Healthy Nuclei (%) [3]: 59%
Population Hoechst High Intensity Objects (%) [3]: 3%
Population Membrane Permeable-Phenotype (%) [3]: 58%
Population Mitochondria Different-Phenotype (%) [3]: 61%
Population Mitotic Cells (%) [3]: 35%
Population Normal (%) [3]: 96%
Population Pyknosed Nuclei (%) [3]: 15%
Population Tubulin-Different-Phenotype (%) [3]: 63%
Total Cell Count [3]: 268
Population Apoptotic (%) [4]: 78%
Population Fragmented Nuclei (%) [4]: 24%
Population Healthy Nuclei (%) [4]: 58%
Population Hoechst High Intensity Objects (%) [4]: 4%
Population Membrane Permeable-Phenotype (%) [4]: 25%
Population Mitochondria Different-Phenotype (%) [4]: 75%
Population Mitotic Cells (%) [4]: 21%
Population Normal (%) [4]: 95%
Population Pyknosed Nuclei (%) [4]: 17%
Population Tubulin-Different-Phenotype (%) [4]: 47%
Total Cell Count [4]: 86
Population Apoptotic (%) [5]: 78%
Population Fragmented Nuclei (%) [5]: 23%
Population Healthy Nuclei (%) [5]: 65%
Population Hoechst High Intensity Objects (%) [5]: 4%
Population Membrane Permeable-Phenotype (%) [5]: 7%
Population Mitochondria Different-Phenotype (%) [5]: 5%
Population Mitotic Cells (%) [5]: 21%
Population Normal (%) [5]: 95%
Population Pyknosed Nuclei (%) [5]: 10%
Population Tubulin-Different-Phenotype (%) [5]: 4%
Total Cell Count [5]: 276
Population Apoptotic (%) [6]: 80%
Population Fragmented Nuclei (%) [6]: 21%
Population Healthy Nuclei (%) [6]: 71%
Population Hoechst High Intensity Objects (%) [6]: 2%
Population Membrane Permeable-Phenotype (%) [6]: 11%
Population Mitochondria Different-Phenotype (%) [6]: 9%
Population Mitotic Cells (%) [6]: 20%
Population Normal (%) [6]: 97%
Population Pyknosed Nuclei (%) [6]: 6%
Population Tubulin-Different-Phenotype (%) [6]: 8%
Total Cell Count [6]: 146
Population Apoptotic (%) [7]: 77%
Population Fragmented Nuclei (%) [7]: 25%
Population Healthy Nuclei (%) [7]: 57%
Population Hoechst High Intensity Objects (%) [7]: 4%
Population Membrane Permeable-Phenotype (%) [7]: 37%
Population Mitochondria Different-Phenotype (%) [7]: 63%
Population Mitotic Cells (%) [7]: 22%
Population Normal (%) [7]: 95%
Population Pyknosed Nuclei (%) [7]: 16%
Population Tubulin-Different-Phenotype (%) [7]: 47%
Total Cell Count [7]: 297
Population Apoptotic (%) [8]: 76%
Population Fragmented Nuclei (%) [8]: 22%
Population Healthy Nuclei (%) [8]: 52%
Population Hoechst High Intensity Objects (%) [8]: 6%
Population Membrane Permeable-Phenotype (%) [8]: 22%
Population Mitochondria Different-Phenotype (%) [8]: 62%
Population Mitotic Cells (%) [8]: 23%
Population Normal (%) [8]: 93%
Population Pyknosed Nuclei (%) [8]: 24%
Population Tubulin-Different-Phenotype (%) [8]: 40%
Total Cell Count [8]: 91
Population Apoptotic (%) [9]: 84%
Population Fragmented Nuclei (%) [9]: 19%
Population Healthy Nuclei (%) [9]: 69%
Population Hoechst High Intensity Objects (%) [9]: 1%
Population Membrane Permeable-Phenotype (%) [9]: 7%
Population Mitochondria Different-Phenotype (%) [9]: 5%
Population Mitotic Cells (%) [9]: 15%
Population Normal (%) [9]: 98%
Population Pyknosed Nuclei (%) [9]: 10%
Population Tubulin-Different-Phenotype (%) [9]: 4%
Total Cell Count [9]: 371
Population Apoptotic (%) [10]: 93%
Population Healthy Nuclei (%) [10]: 72%
Population Hoechst High Intensity Objects (%) [10]: 0%
Population Mitotic Cells (%) [10]: 6%
Population Normal (%) [10]: 99%
Population Pyknosed Nuclei (%) [10]: 7%
Population Tubulin-Different-Phenotype (%) [10]: 6%
Total Cell Count [10]: 213
Population Apoptotic (%) [11]: 77%
Population Fragmented Nuclei (%) [11]: 29%
Population Healthy Nuclei (%) [11]: 54%
Population Hoechst High Intensity Objects (%) [11]: 5%
Population Membrane Permeable-Phenotype (%) [11]: 29%
Population Mitochondria Different-Phenotype (%) [11]: 36%
Population Mitotic Cells (%) [11]: 22%
Population Normal (%) [11]: 94%
Population Pyknosed Nuclei (%) [11]: 16%
Population Tubulin-Different-Phenotype (%) [11]: 23%
Total Cell Count [11]: 380
Population Apoptotic (%) [12]: 88%
Population Healthy Nuclei (%) [12]: 51%
Population Hoechst High Intensity Objects (%) [12]: 8%
Population Membrane Permeable-Phenotype (%) [12]: 27%
Population Mitochondria Different-Phenotype (%) [12]: 41%
Population Mitotic Cells (%) [12]: 11%
Population Normal (%) [12]: 91%
Population Pyknosed Nuclei (%) [12]: 19%
Population Tubulin-Different-Phenotype (%) [12]: 35%
Total Cell Count [12]: 103
